Assay results reported in ChEMBL document CHEMBL3272334, “Folate antagonists. 10. Synthesis and antimalarial effects of 6-[[(aryl and aralkyl)amino]methyl]-2,4-pteridinediamines and -pteridinediamine 8-oxides” (1978).
Converted amounts (≈) assume the structure as drawn. The source made the active and inactive calls. The calls are words filed in the database; no cut-off is given here.

How the values were obtained:
Shigella sonnei = test: Antibacterial activity against Shigella sonnei C-10 assessed as growth inhibition by gradient plate test; assay type: functional
Summary of the method: (§1)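 Modified gradient-plate method, in vitro. Panel: Streptococcus faecalis MGH-2, normal S. aureus UC-76, drug-resistant S. aureus S18713, E. coli Vogel, Shigella sonnei C-10.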

Staphylococcus aureus [1] = test: Antibacterial activity against Staphylococcus aureus UC-76 assessed as growth inhibition by gradient plate test; assay type: functional; summary of the method: as §1
Staphylococcus aureus [2] = test: Antibacterial activity against drug-resistant Staphylococcus aureus S18713 assessed as growth inhibition by gradient plate test; assay type: functional
Summary of the method: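 In vitro test against a bacterial panel (S. faecalis MGH-2, S. aureus UC-76 and drug-resistant S18713, E. coli Vogel, Shigella sonnei C-10), run as a modified gradient plate procedure.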

Plasmodium berghei [3] = test: Antimalarial activity against drug-sensitive trophozoite stage of Plasmodium berghei infected in mouse assessed as increase in mean survival time up to 640 mg/kg, sc administered 72 hrs post infection; assay type: functional, organism-based; design: dose 640 mg/kg
Escherichia coli = test: Antibacterial activity against Escherichia coli Vogel assessed as growth inhibition by gradient plate test; assay type: functional; summary of the method: as §1
Enterococcus faecalis = test: Antibacterial activity against Streptococcus faecalis MGH2 assessed as growth inhibition by gradient plate test; assay type: functional; summary of the method: as §1
Plasmodium gallinaceum [4] = test: Antimalarial activity against sporozoite stage of Plasmodium gallinaceum infected in white leghorn cockerel assessed as survival over 30 days at 3.75 mg/kg, sc administered through peanut oil on day of infection; assay type: functional, organism-based; design: dose 3.75 mg/kg
Plasmodium gallinaceum [5] = test: Antimalarial activity against sporozoite stage of Plasmodium gallinaceum infected in white leghorn cockerel assessed as survival over 30 days at 30 mg/kg, sc administered through peanut oil on day of infection; assay type: functional, organism-based; design: dose 30 mg/kg
Plasmodium gallinaceum [6] = test: Antimalarial activity against sporozoite stage of Plasmodium gallinaceum infected in white leghorn cockerel assessed as survival over 30 days at 15 mg/kg, sc administered through peanut oil on day of infection; assay type: functional, organism-based; design: dose 15 mg/kg
Plasmodium gallinaceum [7] = test: Antimalarial activity against sporozoite stage of Plasmodium gallinaceum infected in white leghorn cockerel assessed as survival over 30 days at 120 mg/kg, sc administered through peanut oil on day of infection; assay type: functional, organism-based; design: dose 120 mg/kg
Plasmodium gallinaceum [8] = test: Antimalarial activity against sporozoite stage of Plasmodium gallinaceum infected in white leghorn cockerel assessed as survival over 30 days at 60 mg/kg, sc administered through peanut oil on day of infection; assay type: functional, organism-based; design: dose 60 mg/kg
Plasmodium gallinaceum [9] = test: Antimalarial activity against sporozoite stage of Plasmodium gallinaceum infected in white leghorn cockerel assessed as survival over 30 days at 480 mg/kg, sc administered through peanut oil on day of infection; assay type: functional, organism-based; design: dose 480 mg/kg
Plasmodium gallinaceum [10] = test: Antimalarial activity against sporozoite stage of Plasmodium gallinaceum infected in white leghorn cockerel assessed as increase in mean survival time at 120 mg/kg, sc administered through peanut oil on day of infection; assay type: functional; conditions: route subcutaneous
Plasmodium gallinaceum [11] = test: Antimalarial activity against sporozoite stage of Plasmodium gallinaceum infected in white leghorn cockerel assessed as increase in mean survival time at 30 mg/kg, sc administered through peanut oil on day of infection; assay type: functional; conditions: route subcutaneous
Plasmodium gallinaceum [12] = test: Antimalarial activity against sporozoite stage of Plasmodium gallinaceum infected in white leghorn cockerel assessed as increase in mean survival time at 480 mg/kg, sc administered through peanut oil on day of infection; assay type: functional; conditions: route subcutaneous
Plasmodium berghei [13] = test: Antimalarial activity against drug-sensitive trophozoite stage of Plasmodium berghei infected in mouse assessed as survival over 60 days at 320 mg/kg, sc administered 72 hrs post infection; assay type: functional, organism-based; design: dose 320 mg/kg
Plasmodium berghei [14] = test: Antimalarial activity against trophozoite stage of Plasmodium berghei infected in mouse assessed as increase in mean survival time at 160 mg/kg, sc administered 72 hrs post infection; assay type: functional; conditions: route subcutaneous
Plasmodium berghei [15] = test: Antimalarial activity against trophozoite stage of Plasmodium berghei infected in mouse assessed as increase in mean survival time at 40 mg/kg, sc administered 72 hrs post infection; assay type: functional; conditions: route subcutaneous
Plasmodium cynomolgi [16] = test: Antimalarial activity against sporozoite stage of Plasmodium cynomolgi infected in rhesus monkey at 10 mg/kg; assay type: functional, organism-based; design: dose 10 mg/kg
Summary of the method: (§2)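 Rhesus monkey, one oral dose. Trophozoite-induced P. cynomolgi infection at 3.16 mg/kg; sporozoite-induced P. cynomolgi infection at 10 mg/kg.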

Plasmodium cynomolgi [17] = test: Antimalarial activity against trophozoite stage of Plasmodium cynomolgi infected in rhesus monkey at 3.16 mg/kg, po; assay type: functional, organism-based; design: dose 3.16 mg/kg; summary of the method: as §2
Plasmodium gallinaceum [18] = test: Antimalarial activity against sporozoite stage of Plasmodium gallinaceum infected in white leghorn cockerel assessed as survival over 30 days at 80 mg/kg, sc administered through peanut oil on day of infection; assay type: functional, organism-based; design: dose 80 mg/kg
Plasmodium gallinaceum [19] = test: Antimalarial activity against sporozoite stage of Plasmodium gallinaceum infected in white leghorn cockerel assessed as survival over 30 days at 320 mg/kg, sc administered through peanut oil on day of infection; assay type: functional, organism-based; design: dose 320 mg/kg
Plasmodium gallinaceum [20] = test: Antimalarial activity against sporozoite stage of Plasmodium gallinaceum infected in white leghorn cockerel assessed as survival over 30 days at 20 mg/kg, sc administered through peanut oil on day of infection; assay type: functional, organism-based; design: dose 20 mg/kg
Plasmodium gallinaceum [21] = test: Antimalarial activity against sporozoite stage of Plasmodium gallinaceum infected in white leghorn cockerel assessed as increase in mean survival time at 3.75 mg/kg, sc administered through peanut oil on day of infection; assay type: functional; conditions: route subcutaneous
Plasmodium gallinaceum [22] = test: Antimalarial activity against sporozoite stage of Plasmodium gallinaceum infected in white leghorn cockerel assessed as increase in mean survival time at 7.5 mg/kg, sc administered through peanut oil on day of infection; assay type: functional; conditions: route subcutaneous

Compound: CN(Cc1cnc2nc(N)nc(N)c2n1)c1ccc(Cl)cc1
- MIC (Shigella sonnei): > 25 µg/mL
- MIC (Staphylococcus aureus [1]): 1.5 µg/mL (≈ 4.75 µM)
- MIC (Staphylococcus aureus [2]): 2 µg/mL (≈ 6.33 µM)
- Activity (Plasmodium berghei [3]): inactive
- MIC (Escherichia coli): > 25 µg/mL
- MIC (Enterococcus faecalis): < 0.25 µg/mL

Compound: CC(C)N(Cc1cnc2nc(N)nc(N)c2n1)c1ccc(Cl)cc1.CN(C)C=O
- MIC (Shigella sonnei): > 25 µg/mL
- MIC (Staphylococcus aureus [1]): < 0.25 µg/mL
- Activity (Plasmodium gallinaceum [4]): Active
- Activity (Plasmodium gallinaceum [5]): Active
- MIC (Staphylococcus aureus [2]): 1.5 µg/mL
- Activity (Plasmodium berghei [3]): inactive
- Activity (Plasmodium gallinaceum [6]): Active
- MIC (Escherichia coli): > 25 µg/mL
- Activity (Plasmodium gallinaceum [7]): Active
- Activity (Plasmodium gallinaceum [8]): Active
- MIC (Enterococcus faecalis): < 0.25 µg/mL
- Activity (Plasmodium gallinaceum [9]): Active

Compound: Nc1nc(N)c2nc(CNc3ccc(Cl)c(Cl)c3)c[n+]([O-])c2n1
- Activity (Plasmodium berghei [3]): inactive

Compound: CN(Cc1c[n+]([O-])c2nc(N)nc(N)c2n1)c1ccc(Cl)cc1
- Activity (Plasmodium berghei [3]): inactive

Compound: CC(C)N(Cc1c[n+]([O-])c2nc(N)nc(N)c2n1)c1ccc(Cl)c(Cl)c1
- Activity (Plasmodium berghei [3]): inactive

Compound: CN(C)C=O.Nc1nc(N)c2nc(CN3CCCCC3c3ccccc3)cnc2n1 (configuration not stated)
- Survival (Plasmodium gallinaceum [10]): 0.2 days
- Survival (Plasmodium gallinaceum [11]): 0.1 days
- Survival (Plasmodium gallinaceum [12]): 0.3 days

Compound: Nc1nc(N)c2nc(CN(C=O)c3ccc(Cl)c(Cl)c3)cnc2n1
- MIC (Shigella sonnei): > 25 µg/mL
- MIC (Staphylococcus aureus [1]): 1 µg/mL (≈ 2.75 µM)
- MIC (Staphylococcus aureus [2]): 2 µg/mL (≈ 5.49 µM)
- Activity (Plasmodium berghei [3]): inactive
- MIC (Escherichia coli): > 25 µg/mL
- MIC (Enterococcus faecalis): < 0.25 µg/mL

Compound: CCN(Cc1cnc2nc(N)nc(N)c2n1)c1ccc(Cl)cc1
- MIC (Shigella sonnei): > 25 µg/mL
- MIC (Staphylococcus aureus [1]): < 0.25 µg/mL
- MIC (Staphylococcus aureus [2]): 1.5 µg/mL (≈ 4.55 µM)
- Activity (Plasmodium berghei [3]): inactive
- MIC (Escherichia coli): > 25 µg/mL
- MIC (Enterococcus faecalis): < 0.25 µg/mL

Compound: COc1cc(N(C)Cc2cnc3nc(N)nc(N)c3n2)cc(OC)c1OC
- MIC (Shigella sonnei): > 25 µg/mL
- MIC (Staphylococcus aureus [1]): < 0.25 µg/mL
- Activity (Plasmodium berghei [13]): Active
- MIC (Staphylococcus aureus [2]): < 0.25 µg/mL
- Survival (Plasmodium berghei [14]): 8.5 days
- MIC (Escherichia coli): > 25 µg/mL
- MIC (Enterococcus faecalis): < 0.25 µg/mL

Compound: CN(C)C=O.Nc1nc(N)c2nc(CNc3ccc(Cl)c(Cl)c3)cnc2n1
- MIC (Shigella sonnei): > 25 µg/mL
- MIC (Staphylococcus aureus [1]): < 0.25 µg/mL
- MIC (Staphylococcus aureus [2]): < 0.25 µg/mL
- Activity (Plasmodium berghei [3]): inactive
- MIC (Escherichia coli): > 25 µg/mL
- MIC (Enterococcus faecalis): < 0.25 µg/mL

Compound: CC(C)N(Cc1cnc2nc(N)nc(N)c2n1)c1ccc(Cl)c(Cl)c1
- MIC (Shigella sonnei): > 25 µg/mL
- MIC (Staphylococcus aureus [1]): < 0.25 µg/mL
- MIC (Staphylococcus aureus [2]): < 0.25 µg/mL
- Activity (Plasmodium berghei [3]): inactive
- MIC (Escherichia coli): > 25 µg/mL
- MIC (Enterococcus faecalis): < 0.25 µg/mL

Compound: CN(Cc1cnc2nc(N)nc(N)c2n1)c1ccc(Cl)c(Cl)c1
- MIC (Shigella sonnei): > 25 µg/mL
- MIC (Staphylococcus aureus [1]): < 0.25 µg/mL
- MIC (Staphylococcus aureus [2]): 1.5 µg/mL (≈ 4.28 µM)
- Activity (Plasmodium berghei [3]): inactive
- MIC (Escherichia coli): > 25 µg/mL
- MIC (Enterococcus faecalis): < 0.25 µg/mL

Compound: CN(Cc1c[n+]([O-])c2nc(N)nc(N)c2n1)c1ccc(Cl)c(Cl)c1
- Activity (Plasmodium berghei [3]): inactive

Compound: CN(Cc1c[n+]([O-])c2nc(N)nc(N)c2n1)c1cccc2ccccc12
- Activity (Plasmodium berghei [3]): inactive

Compound: CCN(Cc1c[n+]([O-])c2nc(N)nc(N)c2n1)c1ccc(OC)cc1
- Activity (Plasmodium berghei [3]): inactive

Compound: CCOC(=O)c1ccc(N(C)Cc2cnc3nc(N)nc(N)c3n2)cc1
- Activity (Plasmodium berghei [3]): inactive
- Activity (Plasmodium gallinaceum [7]): Active
- Activity (Plasmodium gallinaceum [8]): Active
- Activity (Plasmodium gallinaceum [9]): Active

Compound: CCCN(Cc1cnc2nc(N)nc(N)c2n1)c1ccc(Cl)c(Cl)c1
- MIC (Shigella sonnei): > 25 µg/mL
- MIC (Staphylococcus aureus [1]): < 0.25 µg/mL
- Activity (Plasmodium gallinaceum [4]): Active
- Activity (Plasmodium gallinaceum [5]): Active
- MIC (Staphylococcus aureus [2]): < 0.25 µg/mL
- Activity (Plasmodium berghei [3]): inactive
- MIC (Escherichia coli): > 25 µg/mL
- Activity (Plasmodium gallinaceum [7]): Active
- Activity (Plasmodium gallinaceum [8]): Active
- MIC (Enterococcus faecalis): < 0.25 µg/mL
- Activity (Plasmodium gallinaceum [9]): Active

Compound: COc1cc(N(C)Cc2c[n+]([O-])c3nc(N)nc(N)c3n2)cc(OC)c1OC
- Activity (Plasmodium berghei [3]): inactive

Compound: CCN(Cc1c[n+]([O-])c2nc(N)nc(N)c2n1)c1ccc(Cl)cc1
- Activity (Plasmodium berghei [3]): inactive

Compound: CC(C)N(Cc1c[n+]([O-])c2nc(N)nc(N)c2n1)c1ccc(Cl)cc1
- Activity (Plasmodium berghei [3]): inactive

Compound: CCCN(Cc1c[n+]([O-])c2nc(N)nc(N)c2n1)c1ccc(Cl)c(Cl)c1
- Activity (Plasmodium berghei [3]): inactive

Compound: CN(Cc1cnc2nc(N)nc(N)c2n1)c1cccc2ccccc12
- MIC (Shigella sonnei): > 25 µg/mL
- MIC (Staphylococcus aureus [1]): 1 µg/mL (≈ 3.02 µM)
- Survival (Plasmodium berghei [15]): 5.4 days
- Activity (Plasmodium berghei [13]): Active
- MIC (Staphylococcus aureus [2]): > 2.5 µg/mL
- MIC (Escherichia coli): > 25 µg/mL
- Activity (Plasmodium cynomolgi [16]): inactive
- MIC (Enterococcus faecalis): < 0.25 µg/mL
- Activity (Plasmodium cynomolgi [17]): inactive

Compound: CCN(Cc1cnc2nc(N)nc(N)c2n1)c1ccc(OC)cc1
- MIC (Shigella sonnei): > 25 µg/mL
- Activity (Plasmodium gallinaceum [18]): Active
- MIC (Staphylococcus aureus [1]): < 0.25 µg/mL
- Activity (Plasmodium gallinaceum [19]): Active
- MIC (Staphylococcus aureus [2]): < 0.25 µg/mL
- Activity (Plasmodium berghei [3]): inactive
- MIC (Escherichia coli): > 25 µg/mL
- Activity (Plasmodium gallinaceum [20]): Active
- MIC (Enterococcus faecalis): < 0.25 µg/mL

Compound: Nc1nc(N)c2nc(CN3CCCc4ccccc43)cnc2n1
- Activity (Plasmodium gallinaceum [5]): Active
- Survival (Plasmodium gallinaceum [21]): 1.3 days
- Activity (Plasmodium gallinaceum [7]): Active
- Activity (Plasmodium gallinaceum [8]): Active
- Survival (Plasmodium gallinaceum [22]): 2.3 days
- Activity (Plasmodium gallinaceum [9]): Active
